# The list is not random: actives were taken first. Their share in the collection is about 4.3%.
# TAAR1 antagonist – antagonists of human TAAR1; Q96RJ0; CHO RD-HGA16 TAAR1, Fluo-8 calcium fluorescence, antagonist; inhibition, % at 3 µM; 360,000 compounds, 1.5% hits; AID 624466;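 active means inhibition above a per-plate cutoff, the mean inhibition of test compounds on that plate plus 3 SD, cut at about 49% in these data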
# Target sequence (Q96RJ0 whole entry, looked up): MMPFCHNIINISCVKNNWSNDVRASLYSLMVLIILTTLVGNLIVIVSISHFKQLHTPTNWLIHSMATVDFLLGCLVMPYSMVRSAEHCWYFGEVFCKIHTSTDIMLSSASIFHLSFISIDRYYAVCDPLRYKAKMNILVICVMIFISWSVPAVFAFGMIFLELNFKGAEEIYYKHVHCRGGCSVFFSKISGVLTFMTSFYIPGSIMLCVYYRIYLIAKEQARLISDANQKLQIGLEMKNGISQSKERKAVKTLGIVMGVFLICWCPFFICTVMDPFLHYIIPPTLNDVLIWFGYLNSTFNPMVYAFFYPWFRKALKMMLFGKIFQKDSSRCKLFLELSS
#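 System: RD-HGA16 CHO cells with stable hTAAR1 and Gα16 | Probe or stimulus: EC80 β-phenethylamine stimulus | Dosing: 3 µM, single point | Times: Dye loading 75 min at 37 °C, then 30 min room temperature | Measured by: Fluo-8 calcium-sensitive fluorescence | Read-out basis: % inhibition of agonist calcium response | Replicates: n of 1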
# TAAR1 agonist – agonists of human TAAR1. AID 624467. CHO RD-HGA16 TAAR1, Fluo-8 calcium fluorescence; vehicle wells 0%, saturating PEA agonist 100%. activation, % at 3 µM. 360,000 compounds, 0.99% hits. Q96RJ0;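 active means activation above the mean activation of all test compounds in the run plus 3 SD, cut at about 38% in these data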
#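 Test system: RD-HGA16 (CHO) cells co-expressing Gα16 and hTAAR1 / Benchmarks: DMSO vehicle as 0%, PEA at EC100 as 100% / Repeats: no replicates (n 1) / Measure: % activation from peak over basal fluorescence ratio, DMSO-to-PEA scaled / Timing: 17-24 h plating, Fluo-8 75 min 37 °C, 30 min RT / Technique: kinetic Fluo-8 calcium fluorescence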
# CHO parental Ca – counter-screen: ATP calcium response change in parental CHO cells; parental CHO-K1, ATP-induced calcium, Fluo-8 fluorescence; inhibition, % at 5.6 µM; 330,000 compounds, 0.63% hits; AID 463079;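 active means inhibition above that plate's mean sample inhibition plus 3 SD, cut at about 26% in these data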
#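 material = parental CHO cells | also added = ATP as calcium-mobilizing challenge | dosing = single point at 5.6 µM | detection = intracellular calcium via Fluo-8 no-wash fluorescent dye | read-out = % inhibition | benchmarks = low control ATP plus DMSO, high control DMSO only | repeats = one well per compound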
# OX1R antag-1 – antagonists of human orexin 1 receptor; inhibition, % at 5 µM; CHO/OX1R cells, Fluo-8 calcium fluorescence, orexin A; O43613; 330,000 compounds, 0.43% hits;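 active means inhibition above its plate's threshold, mean inhibition of all tested compounds on the plate plus 3 SD, cut at about 37% in these data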
# OX1R antag-2 – blocks the human orexin 1 receptor | O43613 | AID 485270 | 330,000 compounds, 1.8% hits | inhibition, % at 6.6 µM | OX1R-expressing cells, FRET antagonist read-out; in the data active means inhibition mostly above about 38%, no sharp cut-off; inactive means mostly below about 40%
# GalR3 antag – human GalR3 antagonism; O60755; HEK293 GalR3-CNG cAMP membrane potential fluorescence; galR3 body fused to GalR1 C-terminus; inhibition, % at 3 µM; 360,000 compounds, 0.44% hits;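 active means inhibition above the screen-wide average plus 3 SD, cut at about 13% in these data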;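 further: forskolin and galanin both at EC90 stimulate the cells; cAMP rise reported by CNG channel membrane potential dye signal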
# Target sequence (O60755 1-299 limits assumed): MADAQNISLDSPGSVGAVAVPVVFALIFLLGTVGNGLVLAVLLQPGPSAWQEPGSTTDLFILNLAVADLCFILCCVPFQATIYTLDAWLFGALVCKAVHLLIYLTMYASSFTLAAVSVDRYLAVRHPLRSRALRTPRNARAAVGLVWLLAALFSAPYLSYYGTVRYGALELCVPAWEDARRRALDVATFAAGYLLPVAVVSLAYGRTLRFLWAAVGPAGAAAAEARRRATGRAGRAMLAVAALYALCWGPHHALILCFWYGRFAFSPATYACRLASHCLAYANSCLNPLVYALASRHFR
# Numbers stand for hits; i = inactive; nt = not tested or not shown.
SMILES,TAAR1 antagonist,TAAR1 agonist,CHO parental Ca,OX1R antag-1,OX1R antag-2,GalR3 antag
Cc1ccccc1S(=O)(=O)N1[C@@H](c2ccccc2)C(C(=O)O)=CC[C@H]1c1ccc(Cl)cc1,i,i,i,i,76,i
CC(Oc1ccc(C#N)cc1)C(=O)Nc1ccc(-n2cnnn2)cc1 (stereo not drawn),i,44,nt,nt,nt,i
CN(C)c1cccc2c1C(=O)c1ccccc1C2=O,i,i,i,i,46,i
CSc1nc(N)nc(-c2cccs2)c1C#N,i,i,i,i,101,i
COc1cc(C(C)=O)ccc1OCC(=O)NCCCn1nc(C)cc1C,i,i,i,i,i,i
N=c1c(C(=O)NCc2ccco2)cc2c(=O)n3ccccc3nc2n1C1CCCC1,i,i,i,i,54,i
c1ccc(C[C@H]2CN=C(Nc3ccccc3)N2CC2CCCCC2)cc1,i,41,i,i,i,i
CCCc1ccc(OCc2ccc(C(=O)N3CCN(c4ccccn4)CC3)o2)c(OC)c1,51,i,i,i,i,i
Cn1c(=O)c(C(=O)NNC(=O)c2ccccc2Cl)c(O)c2ccccc21,i,i,i,i,i,i
O=C(Cc1ccccc1)NNC(=O)c1ccc(Br)o1,i,i,nt,nt,nt,i
COc1cc(/C=C2\SC(=O)NC2=O)ccc1Oc1ccc([N+](=O)[O-])cn1,i,i,i,i,53,i
O=C(/C=C/NNC(=O)c1ccccc1)c1ccc([N+](=O)[O-])cc1,i,i,i,i,i,i
O=S(=O)(Cc1ccccc1)Nc1ccccc1,i,i,i,i,i,i
O=C(O)C1CCCCN1C(=O)c1ccc(S(=O)(=O)N2CCCC2)cc1 (stereo not drawn),i,i,nt,nt,nt,i
CC1(C)CC(=O)C(=Cc2cn(-c3ccccc3)nc2-c2ccccc2)C(=O)C1,i,i,i,i,i,i
COc1ccc(NS(=O)(=O)c2ccc(-c3coc(C)n3)cc2)cc1,i,i,i,i,i,i
Nc1n[nH]c2cc(=O)n(-c3ccc(Cl)cc3)nc12,i,i,i,i,46,i
CC(=O)c1cccc(Nc2ncnc3ccc(Br)cc23)c1,i,i,i,i,74,i
CCCOc1ccc(NC(=O)CC2C(=O)N(c3ccc(OCC)cc3)C(=S)N2C2CC2)cc1 (stereo not drawn),i,i,i,i,i,i
COc1ccc(OC)c(CCNC(=O)c2cccc(NC(=O)C3=C(C)OCCS3)c2)c1,57,i,i,i,41,i
O=C(Nc1cccc(C(F)(F)F)c1)Oc1ccc(Cl)c2cccnc12,i,i,62.5,i,i,i
O=[N+]([O-])c1nn(-c2ccc3c(c2)OCCO3)n(O)c1=NC1CCN(Cc2ccccc2)CC1,i,i,i,i,i,i
Cc1cc(C)cc(CC(=O)N2CCC2(C)C(=O)NS(=O)(=O)c2ccccc2Cl)c1 (stereo not drawn),i,i,nt,nt,nt,i
COc1ccc([C@H]2C[C@H](O)C[C@@H](CCn3cc(-c4ccccc4)nn3)O2)cc1,i,i,nt,nt,nt,i
O=C(Nc1ccc(Cl)cc1)c1csc(COCCO)n1,i,i,nt,nt,nt,i
SMILES,TAAR1 antagonist,TAAR1 agonist,CHO parental Ca,OX1R antag-1,OX1R antag-2,GalR3 antag
Cc1ccc(C(=O)NCC(C)NC(=O)c2ccc(C)c(C)c2)cc1C (stereo not drawn),i,i,i,i,i,i
CC(C)N(Cc1ccccc1)C(=O)CN1C(=O)NC2(CCOc3ccccc32)C1=O (stereo not drawn),i,i,i,i,i,i
CS(=O)(=O)Nc1cccc(NC(=O)c2ccc(-c3ccc(F)c(F)c3)c3ccoc23)c1,i,i,nt,nt,nt,i
Cc1sc2ncnc(NCC(O)c3ccc([N+](=O)[O-])cc3)c2c1C (stereo not drawn),i,i,35,i,i,i
CCOc1ccc(NS(=O)(=O)c2c(C)nc3sccn3c2=O)cc1,i,i,i,i,i,nt
CO[C@@H]1CN(C)C(=O)c2cc(NC(=O)NC3CCCCC3)ccc2OC[C@@H](C)N(CCc2ccccc2)C[C@@H]1C,i,i,nt,nt,nt,i
CC[C@@H](Nc1ncnc2c1oc1ccccc12)C(=O)O,i,i,98.8,i,i,i
CCc1ccc(CNC(=O)c2cc3c(C)nc4ccccc4c3o2)cc1,i,i,46,i,79,nt
CCCCc1ccc(S(=O)(=O)NC(=O)C2(C)CCN2C(=O)C/C=C/c2ccccc2)cc1 (stereo not drawn),i,i,nt,nt,nt,i
CCCCn1c(SCc2nc(N)nc(Nc3ccccc3C)n2)nc2ccccc2c1=O,i,i,i,i,71,i
Cc1cc(N2CCN(S(C)(=O)=O)C[C@H]2C)ccc1N1CCN(Cc2ccccc2)[C@H](C)C1,i,i,nt,nt,nt,i
CC(C)[C@H](Nc1ncnc2c1oc1ccccc12)C(=O)O,i,i,i,i,i,i
COc1ncnc2c1ncn2CCCNC1CCN(Cc2ccccc2)CC1,i,i,nt,nt,nt,i
O=C(C[n+]1cc2ccccc2c2ccccc21)c1ccccc1,i,i,i,i,56.3,i
c1ccc(OCCNc2nc(NCC3CC3)nc3ccsc23)cc1,i,i,nt,nt,nt,i
COCCN(CCOC)Cc1cc(=O)oc2ccccc12,i,i,nt,nt,nt,i
CC(C)CN1C(=O)CN(S(C)(=O)=O)CC1(C)C(=O)Nc1ccc2c(c1)OCCO2 (stereo not drawn),i,i,nt,nt,nt,i
CCN1CCC(O)(/C=C/c2ccc(C(C)C)cc2)C(C(=O)/C=C/c2ccc(C(C)C)cc2)C1 (stereo not drawn),i,40,nt,nt,nt,i
Cc1ccc(C2CC2c2n[nH]c(=S)n2-c2ccc(Cl)cc2)cc1 (stereo not drawn),i,i,86,i,i,i
CN1C(=O)c2cccc(N(C)C)c2C1=O,i,i,i,i,i,i
CCCCCO,i,i,i,i,i,i
CN1N=C(C(=O)NC2CCCc3c2cnn3-c2ccc(F)cc2F)CCC1=O (stereo not drawn),i,i,i,i,i,i
COc1ccc(C(=O)N2CCOC2CNC(=O)C(=O)NCc2ccc(Cl)cc2)cc1 (stereo not drawn),i,i,i,i,i,i
O=C(COc1ccccc1/C=C1\SC(=O)NC1=O)Nc1ccc(F)cc1,i,i,i,i,76.6,i
COc1ccccc1C(CNC(=O)C1CC(=O)N(Cc2ccccc2)C1)N1CCCC1 (stereo not drawn),i,i,i,i,i,i
CCOc1ccc(-c2cc(C(=O)N3CCN(c4ccccn4)CC3)c3ccccc3n2)cc1,i,i,i,i,i,i
O=C(CN1CCN(Cc2ccc3c(c2)OCO3)CC1)c1c[nH]c2ccccc12,i,38,i,i,i,i
Cc1ccc(C(c2nnnn2C2CCCCC2)N2CCc3ccccc32)cc1 (stereo not drawn),i,i,i,i,i,i

# Screening results from PubChem.
